Source: PMC4244684 (The Journal of biological chemistry, 2007)
No end group written: not given here.

Target: Su(dx) WW4 (Drosophila melanogaster, UniProt Q9Y0H4)
Experiment: ITC binding of peptides to Su
How it was run: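 Cleaved Su(dx) WW4 (GST fusion from E. coli BL21, glutathione-bead purified, PreScission-cleaved, dialysed overnight into ITC buffer) at 15–35 μm in cell; 1–1.5 mm peptide titrated in. Peptide and protein concentrations set by denaturing Trp/Tyr UV absorbance. 50 mm phosphate, 150 mm NaCl, pH 7.4, degassed; 25 °C. Dilution-corrected heats fitted for ΔH and Ka, n fixed at 1.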

Chain of Su(dx) WW4 (Q9Y0H4 515-557): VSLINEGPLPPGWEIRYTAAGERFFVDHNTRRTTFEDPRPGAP

Sequence	Kd
AKQPPSYEDC [N2]	45 ± 3 µM
AKQPPSYEDCIK [N1]	45 ± 2 µM
